Experimental data taken from ChEMBL document CHEMBL4020828, “Design and Syntheses of Highly Potent Teixobactin Analogues against Staphylococcus aureus, Methicillin-Resistant Staphylococcus aureus (MRSA), and Vancomycin-Resistant Enterococci (VRE) in Vitro and in Vivo” (J Med Chem, 2018).
Converted amounts (≈) assume the structure as drawn. The source made the active and inactive calls. The calls are words filed in the database; no cut-off is given here.

Tests used:
Assay type in all cases: functional
Staphylococcus aureus [1] = experiment: Antibacterial activity against methicillin-sensitive Staphylococcus aureus
[2] = tested on: Staphylococcus epidermidis; experiment: Antibacterial activity against Staphylococcus epidermidis
Staphylococcus aureus [3] = experiment: Antibacterial activity against methicillin-resistant Staphylococcus aureus USA300
Staphylococcus aureus [4] = experiment: Antibacterial activity against methicillin-resistant Staphylococcus aureus
Staphylococcus aureus [5] = experiment: Antibacterial activity against methicillin-resistant Staphylococcus aureus ATCC 700699 after 24 hrs; settings: ATCC 700699, 24 h
Staphylococcus aureus [6] = experiment: Antibacterial activity against methicillin-resistant Staphylococcus aureus ATCC 33591 after 24 hrs; settings: ATCC 33591, 24 h
Staphylococcus aureus [7] = experiment: Antibacterial activity against methicillin-resistant Staphylococcus aureus isolate 42412 after 24 hrs; settings: isolate 42412, 24 h
Staphylococcus aureus [8] = experiment: Antibacterial activity against methicillin-resistant Staphylococcus aureus isolate 21455 after 24 hrs; settings: isolate 21455, 24 h
Staphylococcus aureus [9] = experiment: Antibacterial activity against methicillin-sensitive Staphylococcus aureus after 24 hrs
Staphylococcus aureus [10] = experiment: Antibacterial activity against methicillin-resistant Staphylococcus aureus after 24 hrs
Enterococcus faecalis [11] = experiment: Antibacterial activity against vancomycin-resistant Enterococcus faecalis ATCC 700802 after 24 hrs; settings: ATCC 700802, 24 h
Enterococcus faecalis [12] = experiment: Antibacterial activity against vancomycin-resistant Enterococcus faecalis ATCC 29212 after 24 hrs; settings: ATCC 29212, 24 h
Staphylococcus aureus [13] = experiment: (§1) Antibacterial activity against Staphylococcus aureus ATCC 29213 infected in C57BL6 mouse cornea assessed as decrease in log bacterial load/tissue at 0.3% administered tropically 2 times on day 1, 4 times on day 2 and 2 times on day 3 starting from 6 hrs post infection measured 48 hrs post last dose
Method in brief: (§2)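 Mouse corneal epithelium scratched with a scalpel, then infected with 15 µl of 6×10⁶ CFU/ml S. aureus ATCC 29213. From 6 h p.i., 15 µl of PBS vehicle, 0.3% w/v peptide in PBS or 0.3% moxifloxacin was applied, 8 doses total. Outcomes were slit-lamp examination, AS-OCT corneal thickness and CFU counts of harvested corneas (mean log₁₀ CFU/tissue ± SEM).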

Staphylococcus aureus [14] = experiment: as §1, with “mean corneal thickness” for “decrease in log bacterial load/tissue”, “dose by AS-OCT method (reference value: 186.2 +/- 17.5 micrometer)” for “dose”; method in brief: as §2
Staphylococcus aureus [15] = experiment: as §1, with “corneal infiltrates” for “log bacterial load/tissue”, “dose by slit-lamp photography” for “dose”; method in brief: as §2
Staphylococcus aureus [16] = experiment: as §1, with “conjunctival chemosis” for “log bacterial load/tissue”, “dose by slit-lamp photography” for “dose”; method in brief: as §2
Staphylococcus aureus [17] = experiment: as §1, with “mean corneal thickness” for “decrease in log bacterial load/tissue”, “24” for “48”, “dose by AS-OCT method (reference value: 151.7 +/- 12.7 micrometer)” for “dose”; method in brief: as §2

CC[C@@H](C)[C@@H](NC(=O)[C@@H](CCC(N)=O)NC(=O)[C@H](CO)NC(=O)[C@@H](NC(=O)[C@@H](Cc1ccccc1)NC)[C@@H](C)CC)C(=O)N[C@H](C(=O)N[C@@H](CO)C(=O)N[C@H]1C(=O)N[C@@H](C)C(=O)N[C@@H](CCCCNC(=N)N)C(=O)N[C@@H]([C@@H](C)CC)C(=O)O[C@H]1C)[C@@H](C)CC
MIC (Staphylococcus aureus [1]): 1 µg/mL (≈ 0.795 µM) | MIC [2]: 1 µg/mL (≈ 0.795 µM) | MIC (Staphylococcus aureus [3]): 2 µg/mL (≈ 1.59 µM)

CC[C@@H](C)[C@@H](NC(=O)[C@@H](CCC(N)=O)NC(=O)[C@H](CO)NC(=O)[C@@H](NC(=O)[C@@H](Cc1ccccc1)NC)[C@@H](C)CC)C(=O)N[C@H](C(=O)N[C@@H](CO)C(=O)N[C@H]1C(=O)N[C@@H](C)C(=O)N[C@@H](CCCCN)C(=O)N[C@@H]([C@@H](C)CC)C(=O)O[C@H]1C)[C@@H](C)CC
MIC [2]: 0.5 to 1 µg/mL (≈ 0.411 to 0.822 µM) | MIC (Staphylococcus aureus [4]): 1 µg/mL (≈ 0.822 µM)

CC[C@@H](C)[C@@H](NC(=O)[C@@H](CCC(N)=O)NC(=O)[C@H](CO)NC(=O)[C@@H](NC(=O)[C@@H](Cc1ccccc1)NC)[C@@H](C)CC)C(=O)N[C@H](C(=O)N[C@@H](CO)C(=O)N[C@H]1C(=O)N[C@@H](C)C(=O)N[C@@H](CCCNC(=N)N)C(=O)N[C@@H]([C@@H](C)CC)C(=O)O[C@H]1C)[C@@H](C)CC
MIC (Staphylococcus aureus [1]): 2 µg/mL (≈ 1.61 µM) | MIC (Staphylococcus aureus [4]): 2 µg/mL (≈ 1.61 µM)

CC[C@@H](C)[C@@H](NC(=O)[C@@H](CCC(N)=O)NC(=O)[C@H](CO)NC(=O)[C@@H](NC(=O)[C@@H](Cc1ccccc1)NC)[C@@H](C)CC)C(=O)N[C@H](C(=O)N[C@@H](CO)C(=O)N[C@H]1C(=O)N[C@@H](C)C(=O)N[C@@H](CC(C)C)C(=O)N[C@@H]([C@@H](C)CC)C(=O)O[C@H]1C)[C@@H](C)CC
MIC (Staphylococcus aureus [5]): 0.25 µg/mL (≈ 0.208 µM) | MIC (Staphylococcus aureus [6]): 0.25 µg/mL (≈ 0.208 µM) | MIC (Staphylococcus aureus [7]): < 0.0625 µg/mL | MIC (Staphylococcus aureus [8]): < 0.0625 µg/mL | MIC (Staphylococcus aureus [9]): 0.063 µg/mL (≈ 0.0524 µM) | MIC (Staphylococcus aureus [10]): 0.25 µg/mL (≈ 0.208 µM) | MIC (Enterococcus faecalis [11]): 0.25 µg/mL (≈ 0.208 µM) | MIC (Enterococcus faecalis [12]): 0.25 µg/mL (≈ 0.208 µM)

CC[C@@H](C)[C@@H](NC(=O)[C@@H](CCC(N)=O)NC(=O)[C@H](CO)NC(=O)[C@@H](NC(=O)[C@@H](Cc1ccccc1)NC)[C@@H](C)CC)C(=O)N[C@H](C(=O)N[C@@H](CO)C(=O)N[C@H]1C(=O)N[C@@H](C)C(=O)N[C@@H](C(C)C)C(=O)N[C@@H]([C@@H](C)CC)C(=O)O[C@H]1C)[C@@H](C)CC
MIC (Staphylococcus aureus [9]): 0.25 µg/mL (≈ 0.211 µM) | MIC (Staphylococcus aureus [10]): 0.5 µg/mL (≈ 0.421 µM)

COc1c(N2C[C@@H]3CCCN[C@@H]3C2)c(F)cc2c(=O)c(C(=O)O)cn(C3CC3)c12 [MOXIFLOXACIN]
Activity (Staphylococcus aureus [13]): 3.7 log10CFU | Activity (Staphylococcus aureus [14]): 140.3 um | Activity (Staphylococcus aureus [15]): Active | Activity (Staphylococcus aureus [16]): Active | Activity (Staphylococcus aureus [17]): 124.2 um

CC[C@@H](C)[C@@H](NC(=O)[C@@H](CCC(N)=O)NC(=O)[C@H](CO)NC(=O)[C@@H](NC(=O)[C@@H](Cc1ccccc1)NC)[C@@H](C)CC)C(=O)N[C@H](C(=O)N[C@@H](CO)C(=O)N[C@H]1C(=O)N[C@@H](C)C(=O)N[C@@H](C)C(=O)N[C@@H]([C@@H](C)CC)C(=O)O[C@H]1C)[C@@H](C)CC
MIC (Staphylococcus aureus [9]): 1 µg/mL (≈ 0.863 µM) | MIC (Staphylococcus aureus [10]): 1 to 2 µg/mL (≈ 0.863 to 1.73 µM)
